Results from different studies.
Protocols differ between the studies behind these lines.
Cell line: HEK293
Effect on: cell growth or viability

Compound | test | conditions | measurement | value
C[C@@H](c1cc(Cl)cc(Cl)c1)N(C)c1ncc2c(N)nc(N)nc2n1 | MTT | 24 h | CC50 | 31.2 µM
CCn1cc(C(=O)NCCNCCO)c(=O)c2cc(OC)c(OCc3cc(F)cc(F)c3)cc21 | resazurin | 20 h | CC50 | > 32 µg/mL
CC1c2cc(c(O)cc2O)C(C)c2cc(c(O)cc2O)C(C)c2cc(c(O)cc2O)C(C)c2cc1c(O)cc2O (stereo not drawn) | ATP luminescence | 24 h | CC50 | 21.2 µM
Cc1ccc2oc(-c3cc(NC(=O)Cc4ccccc4)ccc3Cl)nc2c1 | MTT | 24 h | CC50 | > 400 µM
CC(C)(O)c1coc(S(=O)(=O)NC(=O)Nc2c3c(cc4c2CCC4)CCC3)c1 | MTT | 10 µM, 4 h | viability | 95.2%
Cc1c2ccncc2c(C)c2c1[nH]c1ccc(OCCN(C)C)cc12 | MTS |  | IC50 | 3.16 µM
CO[C@H]1C[C@@H](C[C@H](C)[C@H]2CC(=O)[C@@H](C)/C=C(\C)[C@H](O)[C@H](OC)C(=O)[C@@H](C)C[C@@H](C)/C=C/C=C/C=C(\C)[C@H](OC)C[C@H]3CC[C@H](C)[C@](O)(O3)C(=O)C(=O)N3CCCC[C@@H]3C(=O)O2)CC[C@@H]1OCCO (racemic) | MTT | 24 h | CC50 | 63.7 µM
O=P(O)(O)c1cc2c(O)c(c1)Cc1cc(P(=O)(O)O)cc(c1O)Cc1cc(P(=O)(O)O)cc(c1O)Cc1cc(P(=O)(O)O)cc(c1O)Cc1cc(P(=O)(O)O)cc(c1O)Cc1cc(P(=O)(O)O)cc(c1O)Cc1cc(P(=O)(O)O)cc(c1O)Cc1cc(P(=O)(O)O)cc(c1O)C2 | MTT | 24 h | CC50 | 608 µM
CC/C(=C(\c1ccccc1)c1ccc(OCCN(C)C)cc1)c1ccccc1 | resazurin | 20 h | CC50 | 5.62 µM
